Reference: ChEMBL document CHEMBL1765010, “Reversible competitive α-ketoheterocycle inhibitors of fatty acid amide hydrolase containing additional conformational constraints in the acyl side chain: orally active, long-acting analgesics” (J Med Chem, 2011)
Active and inactive are the calls of the source. The rule behind the calls is not given here.

How the values were obtained:
[1] = test system: Mus musculus; test: Inhibition of FAAH in po dosed C57Bl/6J mouse brain assessed as increase of 2-arachidonoylglycerol level after 1 hr relative to control; format: functional, organism-based
Method in brief: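 Male C57Bl/6J mice (<6 months, 20–28 g) given a single oral dose as a PEG300 solution. Brains were homogenized in CHCl3:MeOH:Tris pH 8.0 containing deuterated internal standards. The organic extract was analysed by reverse-phase C18 LC–ESI triple-quadrupole MS for anandamide, PEA, OEA and 2-AG. Dose series (10, 25, 50 mg/kg) was sampled at 1 h; the 50 mg/kg time course ran to 9 h. Three mice per group in the i.p./p.o. comparison.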

[2] = test system: Mus musculus; test: Analgesic activity in C57BL/6 mouse chronic constriction injury model assessed as reversal of paws ipsilateral to CCI surgery at 50 mg/kg, po measured up to 9 hrs; format: functional, organism-based; set-up: dose 50 mg/kg
Method in brief: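 Male C57BL/6 mice with sciatic nerve chronic constriction injury (two silk ligatures, isoflurane anesthesia), tested from 10 days post-surgery after 2 days of apparatus habituation. Single oral dose in PEG300 or vehicle. Blinded observer tested ipsilateral and contralateral paws at 1, 3, 6 and 9 h: von Frey up-down method (0.16–6.0 g filaments, 5 stimuli each) and acetone-induced cold response. n = 9–10; mean ± SEM.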

[3] = test system: Mus musculus; test: Inhibition of FAAH in C57Bl/6J mouse brain assessed as increase of anandamide level at 10 to 50 mg/kg, po after 1.5 to 3 hrs; format: functional, organism-based
[4] = test system: Mus musculus; test: Inhibition of FAAH in C57Bl/6J mouse brain assessed as increase of anandamide level at 25 to 50 mg/kg, po after 1 hr relative to control; format: functional; details: dose mg/kg 25-50
Method in brief: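 Male C57Bl/6J mice (<6 months, 20–28 g) given compound orally as a PEG300 solution at 10, 25 or 50 mg/kg, with 3 mice per group in the 50 mg/kg p.o. comparison; brains collected 1 h post-dose. Lipids extracted in CHCl3:MeOH:Tris pH 8.0 with deuterated internal standards, then measured by C18 LC-ESI-MS/MS relative to vehicle-treated mice.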

[5] = test system: Mus musculus; test: Inhibition of FAAH in C57Bl/6J mouse brain assessed as increase of N-palmitoyl ethanolamine level at 30 mg/kg, ip after 1 hr relative to control; format: functional; details: route intraperitoneal
Method in brief: (§1)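 Male C57Bl/6J mice (<6 months, 20–28 g) dosed i.p. at 30 mg/kg in 18:1:1 saline:ethanol:emulphor emulsion; brains taken 1 h later. One mouse in the initial screen, 3 per group in the follow-up. Brain homogenized in CHCl3:MeOH:Tris pH 8.0 with deuterated lipid standards; organic extract quantified by reverse-phase C18 LC-ESI-MS/MS against vehicle controls.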

[6] = biological target: T1, Fatty-acid amide hydrolase 1 (Rattus norvegicus, UniProt P97612); test: Inhibition of rat recombinant FAAH expressed in Escherichia coli assessed as [14C]-labeled oleamide to oleic acid conversion
T1 sequence (P97612 whole entry): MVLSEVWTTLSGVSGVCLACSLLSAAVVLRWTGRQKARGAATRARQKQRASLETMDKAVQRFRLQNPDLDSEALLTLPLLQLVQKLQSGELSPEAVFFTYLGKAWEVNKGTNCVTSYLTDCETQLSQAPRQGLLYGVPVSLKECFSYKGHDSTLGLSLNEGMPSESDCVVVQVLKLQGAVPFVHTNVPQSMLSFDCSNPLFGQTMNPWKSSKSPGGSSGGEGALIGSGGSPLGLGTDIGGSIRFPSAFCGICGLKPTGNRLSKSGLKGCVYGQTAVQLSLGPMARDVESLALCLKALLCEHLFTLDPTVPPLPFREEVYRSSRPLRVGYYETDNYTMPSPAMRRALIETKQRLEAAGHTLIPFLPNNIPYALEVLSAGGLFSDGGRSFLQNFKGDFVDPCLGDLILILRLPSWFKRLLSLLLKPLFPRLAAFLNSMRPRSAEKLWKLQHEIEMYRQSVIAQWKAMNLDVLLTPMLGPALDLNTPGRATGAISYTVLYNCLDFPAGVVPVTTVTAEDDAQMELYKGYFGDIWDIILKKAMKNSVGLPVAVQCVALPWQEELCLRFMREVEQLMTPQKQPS

[7] = test system: Mus musculus; test: Inhibition of FAAH in C57Bl/6J mouse brain assessed as increase of 2-arachidonoylglycerol level at 30 mg/kg, ip after 1 hr relative to control; format: functional; details: route intraperitoneal; method in brief: as §1
[8] = test system: Mus musculus; test: Inhibition of FAAH in C57Bl/6J mouse liver assessed as increase of 2-arachidonoylglycerol level at 30 mg/kg, ip after 1 hr relative to control; format: functional; details: route intraperitoneal
[9] = test system: Mus musculus; test: Toxicity in C57BL/6 mouse assessed as catalepsy at 50 mg/kg, po; format: organism-based; set-up: dose 50 mg/kg, route oral; details: in vivo

O=C(c1ncc(-c2ccccn2)o1)[C@H]1CCc2cc(Oc3ccccc3)ccc2C1
Activity [1]: Dose-dependent effect
Activity [2]: Active
Activity [3]: Active
fold change (FC) [4]: 12
fold change (FC) [5]: 7.2
Ki [6]: 4.4 nM
fold change (FC) [7]: 0.9
fold change (FC) [8]: 0.8
Activity [9]: Non-toxic
